Assay results: ChEMBL document CHEMBL1157911, “A prodrug approach towards the development of tricyclic-based FBPase inhibitors” (Bioorg Med Chem Lett, 2010)
≈ marks a conversion by molar mass, not a printed value.

Key:
Cytochrome P450 3A4 = Cytochrome P450 3A4 (Homo sapiens, UniProt P08684); assay: Inhibition of CYP3A4; type: ADME
[1] = Solubility at pH 1.2; type: physicochemical; conditions: buffer
Method in brief: (§1)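 Solubility measured in Japanese Pharmacopoeia test fluids: first fluid (JP1, pH 1.2, simulating gastric conditions) and second fluid (JP2, pH 6.8, simulating intestinal conditions).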

[2] = Solubility at pH 6.8; type: physicochemical; conditions: buffer; method in brief: as §1
[3] = Inhibition of fructose-1,6-bisphosphatase in monkey hepatocytes assessed as glucose production; type: cell-based; conditions: Macaca mulatta, Hepatocyte

Chain of Cytochrome P450 3A4 (P08684 whole entry): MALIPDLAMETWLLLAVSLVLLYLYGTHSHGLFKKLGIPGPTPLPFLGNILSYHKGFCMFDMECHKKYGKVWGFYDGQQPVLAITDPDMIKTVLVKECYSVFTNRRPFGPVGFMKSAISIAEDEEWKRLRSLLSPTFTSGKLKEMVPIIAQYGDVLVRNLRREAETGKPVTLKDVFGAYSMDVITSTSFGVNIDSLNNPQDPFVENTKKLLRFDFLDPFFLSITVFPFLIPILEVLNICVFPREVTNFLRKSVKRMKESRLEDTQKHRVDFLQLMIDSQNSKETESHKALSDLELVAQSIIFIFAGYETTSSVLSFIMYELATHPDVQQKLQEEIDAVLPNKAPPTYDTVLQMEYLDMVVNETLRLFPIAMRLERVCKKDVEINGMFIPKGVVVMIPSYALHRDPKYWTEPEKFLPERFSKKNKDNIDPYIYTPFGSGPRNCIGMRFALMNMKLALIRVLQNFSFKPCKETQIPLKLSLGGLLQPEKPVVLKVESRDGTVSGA

SMILES	IC50 (Cytochrome P450 3A4)	solubility [1]	solubility [2]	IC50 [3]
Cc1cc(OC[P@]2(=O)OCC[C@@H](c3ccc(Cl)cc3)O2)c2c(c1C)Cc1scnc1-2 (racemic)	0.73 µM	< 0.5 µg/mL	< 0.5 µg/mL	> 100 µM
CCOC(=O)[C@H](C)NP(=O)(COc1cc(C)c(C)c2c1-c1ncsc1C2)N[C@@H](C)C(=O)OCC	0.58 µM	27 µg/mL (≈ 53 µM)	66 µg/mL (≈ 130 µM)	6.8 µM
Cc1cc(OC[P@@]2(=O)OCC[C@@H](c3cccnc3)O2)c2c(c1C)Cc1scnc1-2 (racemic)	2.9 µM	86 µg/mL (≈ 201 µM)	84 µg/mL (≈ 196 µM)	8.8 µM
Cc1cc(OC[P@@]2(=O)OCC[C@@H](c3ccncc3)O2)c2c(c1C)Cc1scnc1-2 (racemic)	–	88 µg/mL (≈ 205 µM)	51 µg/mL (≈ 119 µM)	41 µM
COc1cccc([C@@H]2CCO[P@@](=O)(COc3cc(C)c(C)c4c3-c3ncsc3C4)O2)c1 (racemic)	0.3 µM	< 0.5 µg/mL	< 0.5 µg/mL	> 100 µM
Cc1cc(OC[P@@]2(=O)OCC[C@@H](c3ccccn3)O2)c2c(c1C)Cc1scnc1-2 (racemic)	8.4 µM	86 µg/mL (≈ 201 µM)	73 µg/mL (≈ 170 µM)	22 µM
Cc1cc(OC[P@]2(=O)OCC[C@@H](c3cccc(Cl)c3)O2)c2c(c1C)Cc1scnc1-2	2.7 µM	< 0.5 µg/mL	< 0.5 µg/mL	> 100 µM
Cc1cc(OC[P@@]2(=O)OCC[C@@H](c3ccc(Cl)cc3)O2)c2c(c1C)Cc1scnc1-2 (racemic)	0.65 µM	4.4 µg/mL (≈ 9.53 µM)	< 0.5 µg/mL	66 µM
Cc1cc(OC[P@@]2(=O)OCC[C@@H](c3cccc(Cl)c3)O2)c2c(c1C)Cc1scnc1-2	0.42 µM	19 µg/mL (≈ 41.1 µM)	< 0.5 µg/mL	15 µM
Cc1cc(OC[P@]2(=O)OCC[C@H](c3cccnc3C)O2)c2c(c1C)Cc1scnc1-2 (racemic)	5.8 µM	87 µg/mL (≈ 197 µM)	83 µg/mL (≈ 188 µM)	11 µM
Cc1cc(OC[P@@]2(=O)OCC[C@@H](c3cccnc3C)O2)c2c(c1C)Cc1scnc1-2	15 µM	88 µg/mL (≈ 199 µM)	84 µg/mL (≈ 190 µM)	4 µM
Cc1ccncc1[C@@H]1CCO[P@](=O)(COc2cc(C)c(C)c3c2-c2ncsc2C3)O1 (racemic)	5.2 µM	> 100 µg/mL	81 µg/mL (≈ 183 µM)	> 100 µM
COc1cccc([C@@H]2CCO[P@](=O)(COc3cc(C)c(C)c4c3-c3ncsc3C4)O2)c1 (racemic)	0.27 µM	17 µg/mL (≈ 37.2 µM)	0.8 µg/mL (≈ 1.75 µM)	> 100 µM
